In ChEMBL document CHEMBL3580553, “Potent and Nontoxic Chemosensitizer of P-Glycoprotein-Mediated Multidrug Resistance in Cancer: Synthesis and Evaluation of Methylated Epigallocatechin, Gallocatechin, and Dihydromyricetin Derivatives” (J Med Chem, 2015):
Activity calls are given as the source filed them. No cut-off for these calls is given here.

Experiments:
[1] = Cytotoxicity against human LCC-6 cells after 3 days by MTS assay; format: functional, cell-based; conditions: LCC-6, 72 h
[2] = Cytotoxicity against human MDA435/LCC6MDR cells after 3 days by MTS assay; format: functional, cell-based; conditions: 72 h
L929 = experiment: Cytotoxicity against mouse L929 cells after 3 days by MTS assay; format: cell-based; conditions: L929, 72 h
[3] = molecular target: T1, ATP-dependent translocase ABCB1 (Homo sapiens, UniProt P08183); experiment: Modulation of P-gp (unknown origin) transfected in human MDA435/LCC6MDR cells assessed as reversible of paclitaxel resistance measured as IC50 for paclitaxel at 1 uM after 5 days by CellTiter 96 Aqueous assay relative to PTX alone treated cell; format: cell-based; conditions: 120 h
[4] = molecular target: T1, ATP-dependent translocase ABCB1; experiment: Modulation of P-gp (unknown origin) transfected in human MDA435/LCC6MDR cells assessed as reversible of paclitaxel resistance measured as IC50 for paclitaxel at 10 uM after 5 days by CellTiter 96 Aqueous assay relative to PTX alone treated cell; format: cell-based; conditions: 120 h
In short: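 They were held 5 days at 37 °C and viability read by CellTiter 96 AQueous (MTS). […] RF = IC50 of PTX without modulator / IC50 with modulator.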

[5] = molecular target: T1, ATP-dependent translocase ABCB1; experiment: Modulation of P-gp (unknown origin) transfected in human MDA435/LCC6MDR cells assessed as induction of intracellular doxorubicin accumulation at 2 uM after 150 mins by spectrofluorometric analysis relative to control; format: cell-based; conditions: 2.5 h
In short: (§1)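 LCC6 or LCC6MDR cells (1 × 10⁶) incubated with 20 μM DOX plus 2 μM modulator, 150 min at 37 °C; 0.2% DMSO as negative control; cells washed in cold PBS, lysed in 0.75 M HCl/0.2% Triton X-100 in isopropanol; supernatant DOX fluorescence read by spectrofluorometry.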

Homo sapiens [6] = organism: Homo sapiens; experiment: Modulation of P-gp (unknown origin) transfected in human MDA435/LCC6MDR cells assessed as restoration of intracellular doxorubicin accumulation after 150 mins by spectrofluorometric analysis relative to parental cells; format: cell-based; in short: as §1
Homo sapiens [7] = organism: Homo sapiens; experiment: Modulation of P-gp (unknown origin) transfected in human MDA435/LCC6MDR cells assessed as restoration of intracellular doxorubicin accumulation at 3 uM after 150 mins by spectrofluorometric analysis relative to parental cells; format: cell-based
In short: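 LCC6MDR cells with 20 μM DOX and modulator at 0, 0.05, 0.1, 0.5, 1, 3 or 8 μM; cells lysed and intracellular DOX measured by spectrofluorometry. N = 2–5 independent experiments, mean ± SEM.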

LCC-6 [8] = experiment: Effect on doxorubicin efflux in human LCC-6 cells measured at 1.5 uM after 30 to 150 mins by spectrofluorometry relative to control; format: functional, cell-based
In short: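 Efflux: LCC6 or LCC6MDR cells preloaded with 20 μM DOX 1 h at 37 °C, washed in PBS, resuspended in DMEM ± 1.5 μM modulator; samples at 0, 30, 60, 90, 120, 150 min chilled on ice; intracellular DOX by spectrofluorometry. DMSO control; N = 3–4, mean ± SEM.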

LCC-6 [9] = experiment: Effect on doxorubicin influx in human LCC-6 cells measured at 1.5 uM after 30 to 150 mins by spectrofluorometry relative to control; format: functional, cell-based
[10] = Drug uptake in human LCC-6 cells at 20 uM after 150 mins by spectrofluorometry; format: ADME, cell-based; conditions: lcc-6, 2.5 h
In short: (§2)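 LCC6 or LCC6MDR cells (3 × 10⁶) incubated with 20 or 200 μM compound or DOX, 37 °C, 150 min. Compound: pellet extracted with methanol, supernatant by reversed-phase C18 HPLC, methanol eluent, 1 mL/min, UV detection at 308 or 270 nm. DOX: lysis buffer, fluorescence by spectrofluorometer. N = 2–3, mean ± SEM.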

[11] = P-gp (unknown origin)- mediated durg uptake in human MDA435/LCC6MDR cells at 20 uM after 150 mins by spectrofluorometry relative to control; format: ADME, cell-based; conditions: 2.5 h; in short: as §2
[12] = Drug uptake in human LCC-6 cells at 200 uM after 150 mins by spectrofluorometry; format: ADME, cell-based; conditions: lcc-6, 2.5 h; in short: as §2
[13] = P-gp (unknown origin)- mediated durg uptake in human MDA435/LCC6MDR cells at 200 uM after 150 mins by spectrofluorometry relative to control; format: ADME, cell-based; conditions: 2.5 h, in the assay text read “by HPLC” for “by spectrofluorometry”; in short: as §2
LCC6MDR (human) = experiment: Inhibition of P-gp-mediated doxorubicin efflux in human LCC6MDR cells measured at 1.5 uM after 30 to 150 mins by spectrofluorometry relative to control
[14] = Selectivity index, ratio of IC50 for mouse […] cells to EC50 for modulation of P-gp (unknown origin) transfected in human MDA435/LCC6MDR cells assessed as reversing paclitaxel resistance; design: species or system L929
[15] = molecular target: Multidrug resistance-associated protein 1 (Homo sapiens, UniProt P33527); experiment: Modulation of MRP1 (unknown origin) transfected in human 2008/MRP1 cells assessed as potentiation of doxorubicin-induced cytotoxicity measured as doxorubicin IC50 at 1 uM after 5 days by MTS assay relative to doxorubicin alone treated cell; format: cell-based; conditions: 2008/mrp1, 120 h
In short: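 After 5 days at 37 °C, viability was read by MTS. Doxorubicin IC50 came from nonlinear regression, and RF = IC50 without/with modulator. Parental 2008/P cells served as reference. N = 2−4, triplicates, mean ± SEM.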

[16] = molecular target: T2, Broad substrate specificity ATP-binding cassette transporter ABCG2 (Homo sapiens, UniProt Q9UNQ0); experiment: Modulation of BCRP (unknown origin) transfected in human HEK293/R2 cells assessed as potentiation of topotecan-induced cytotoxicity measured as topotecan IC50 at 1 uM after 5 days by MTS assay relative to topotecan alone treated cell; format: cell-based; conditions: hek293/r2, 120 h
T2 sequence (Q9UNQ0 whole entry): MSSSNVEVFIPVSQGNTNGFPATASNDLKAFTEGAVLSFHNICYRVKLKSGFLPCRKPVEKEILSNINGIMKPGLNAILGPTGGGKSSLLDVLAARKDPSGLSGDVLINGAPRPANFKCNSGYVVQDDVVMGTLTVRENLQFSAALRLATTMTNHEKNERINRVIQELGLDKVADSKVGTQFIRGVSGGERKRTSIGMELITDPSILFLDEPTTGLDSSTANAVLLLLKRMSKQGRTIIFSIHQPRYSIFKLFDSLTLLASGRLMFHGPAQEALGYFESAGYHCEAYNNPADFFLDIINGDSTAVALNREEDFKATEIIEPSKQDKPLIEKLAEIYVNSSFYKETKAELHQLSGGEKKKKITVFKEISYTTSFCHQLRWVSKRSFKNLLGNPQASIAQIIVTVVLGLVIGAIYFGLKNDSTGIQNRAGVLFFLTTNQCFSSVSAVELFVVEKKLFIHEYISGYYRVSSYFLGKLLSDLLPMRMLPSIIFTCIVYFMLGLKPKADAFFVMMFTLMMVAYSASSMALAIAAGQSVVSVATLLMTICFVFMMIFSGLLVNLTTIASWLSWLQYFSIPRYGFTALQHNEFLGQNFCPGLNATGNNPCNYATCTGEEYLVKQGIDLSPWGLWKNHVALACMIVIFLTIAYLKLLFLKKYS
In short: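 Incubated 5 days at 37 °C; viability by MTS. Topotecan IC50 came from nonlinear regression, and RF = IC50 without/with modulator. Empty-vector HEK293/pcDNA3.1 served as reference. N = 2−4, triplicates, mean ± SEM.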

[17] = Modulation of P-gp (unknown origin) transfected in human MDA435/LCC6MDR cells assessed as reversible of paclitaxel resistance measured as IC50 for paclitaxel at 1 uM after 5 days by CellTiter 96 Aqueous assay
[18] = Drug uptake in human LCC-6 cells at 20 uM after 150 mins by spectrofluorometry relative to P-gp expressing cells; format: ADME, cell-based; conditions: lcc-6, 2.5 h; in short: as §2

T1 sequence (P08183 whole entry): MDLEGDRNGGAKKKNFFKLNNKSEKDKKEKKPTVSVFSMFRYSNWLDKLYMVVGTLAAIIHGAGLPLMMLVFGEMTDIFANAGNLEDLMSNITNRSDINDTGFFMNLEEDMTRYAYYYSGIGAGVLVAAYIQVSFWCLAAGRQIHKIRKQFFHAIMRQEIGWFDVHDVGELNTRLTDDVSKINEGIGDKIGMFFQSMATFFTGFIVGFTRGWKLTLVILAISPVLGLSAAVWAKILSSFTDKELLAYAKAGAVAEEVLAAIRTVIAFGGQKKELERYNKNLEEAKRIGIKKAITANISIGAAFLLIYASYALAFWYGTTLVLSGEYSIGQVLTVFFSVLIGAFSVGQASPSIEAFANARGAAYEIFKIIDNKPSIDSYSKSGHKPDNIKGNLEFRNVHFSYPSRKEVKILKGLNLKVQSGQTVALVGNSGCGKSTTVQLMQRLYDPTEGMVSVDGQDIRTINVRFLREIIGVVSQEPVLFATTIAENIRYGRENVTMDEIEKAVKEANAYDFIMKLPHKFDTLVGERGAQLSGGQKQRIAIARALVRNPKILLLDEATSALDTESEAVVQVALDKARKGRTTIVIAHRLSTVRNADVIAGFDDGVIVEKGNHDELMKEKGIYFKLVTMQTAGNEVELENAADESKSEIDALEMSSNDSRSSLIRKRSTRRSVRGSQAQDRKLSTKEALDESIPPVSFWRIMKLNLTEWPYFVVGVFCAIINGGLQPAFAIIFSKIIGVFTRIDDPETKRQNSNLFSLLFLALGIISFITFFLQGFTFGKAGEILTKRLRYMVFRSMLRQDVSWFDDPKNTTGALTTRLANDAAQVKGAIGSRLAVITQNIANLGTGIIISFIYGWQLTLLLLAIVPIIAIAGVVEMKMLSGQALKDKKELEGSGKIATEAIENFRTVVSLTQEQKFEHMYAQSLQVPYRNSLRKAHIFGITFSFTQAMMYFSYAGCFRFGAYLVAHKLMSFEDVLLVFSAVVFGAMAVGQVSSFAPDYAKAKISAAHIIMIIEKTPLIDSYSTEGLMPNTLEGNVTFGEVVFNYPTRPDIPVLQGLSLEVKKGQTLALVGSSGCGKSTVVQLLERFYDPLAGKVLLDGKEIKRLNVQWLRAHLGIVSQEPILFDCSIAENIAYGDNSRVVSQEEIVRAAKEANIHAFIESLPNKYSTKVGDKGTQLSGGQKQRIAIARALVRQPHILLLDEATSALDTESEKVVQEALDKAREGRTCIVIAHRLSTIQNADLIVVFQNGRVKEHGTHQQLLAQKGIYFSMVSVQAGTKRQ
Chain of Multidrug resistance-associated protein 1 (P33527 whole entry): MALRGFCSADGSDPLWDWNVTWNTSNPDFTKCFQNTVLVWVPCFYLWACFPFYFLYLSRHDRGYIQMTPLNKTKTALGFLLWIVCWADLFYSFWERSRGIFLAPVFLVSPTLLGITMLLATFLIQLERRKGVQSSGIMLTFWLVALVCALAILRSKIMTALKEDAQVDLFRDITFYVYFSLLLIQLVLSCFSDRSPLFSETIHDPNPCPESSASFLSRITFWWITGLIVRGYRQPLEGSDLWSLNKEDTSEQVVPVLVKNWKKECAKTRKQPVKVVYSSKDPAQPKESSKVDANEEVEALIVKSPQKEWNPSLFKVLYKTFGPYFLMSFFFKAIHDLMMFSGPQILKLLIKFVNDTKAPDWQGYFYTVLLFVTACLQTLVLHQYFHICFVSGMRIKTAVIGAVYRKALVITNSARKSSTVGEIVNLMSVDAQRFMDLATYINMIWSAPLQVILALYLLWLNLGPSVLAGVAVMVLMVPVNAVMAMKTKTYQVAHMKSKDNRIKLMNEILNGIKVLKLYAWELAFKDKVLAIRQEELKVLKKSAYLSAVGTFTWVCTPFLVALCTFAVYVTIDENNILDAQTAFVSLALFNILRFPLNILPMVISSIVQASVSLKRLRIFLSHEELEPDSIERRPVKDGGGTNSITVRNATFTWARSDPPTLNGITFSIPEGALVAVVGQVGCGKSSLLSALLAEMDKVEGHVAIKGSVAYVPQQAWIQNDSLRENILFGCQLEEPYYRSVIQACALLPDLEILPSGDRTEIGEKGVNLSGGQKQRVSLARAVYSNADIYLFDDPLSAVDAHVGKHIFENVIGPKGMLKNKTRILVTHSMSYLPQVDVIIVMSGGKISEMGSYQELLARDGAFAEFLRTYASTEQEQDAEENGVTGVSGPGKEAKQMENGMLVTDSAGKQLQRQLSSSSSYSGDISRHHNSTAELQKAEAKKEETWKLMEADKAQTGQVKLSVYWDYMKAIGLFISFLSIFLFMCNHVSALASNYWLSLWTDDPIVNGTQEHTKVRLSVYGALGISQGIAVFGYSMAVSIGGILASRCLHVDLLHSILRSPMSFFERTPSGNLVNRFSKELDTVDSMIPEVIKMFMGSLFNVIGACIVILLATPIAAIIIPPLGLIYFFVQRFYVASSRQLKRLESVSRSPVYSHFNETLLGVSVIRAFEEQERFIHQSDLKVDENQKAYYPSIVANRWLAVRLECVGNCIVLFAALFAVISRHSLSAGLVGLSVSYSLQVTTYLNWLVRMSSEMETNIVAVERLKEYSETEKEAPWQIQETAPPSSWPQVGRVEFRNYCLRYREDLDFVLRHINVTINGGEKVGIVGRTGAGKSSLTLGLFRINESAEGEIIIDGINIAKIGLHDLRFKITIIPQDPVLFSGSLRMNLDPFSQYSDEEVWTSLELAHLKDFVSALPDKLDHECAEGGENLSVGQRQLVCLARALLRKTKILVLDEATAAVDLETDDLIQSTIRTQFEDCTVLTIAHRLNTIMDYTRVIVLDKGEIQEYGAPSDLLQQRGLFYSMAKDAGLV

Ratio [3]	fold change (FC) [5]	Drug uptake [10]	Drug uptake [11]	Drug uptake [12]	Drug uptake [13]	IC50 [17] [µM]	Drug uptake [18]	SMILES	IC50 [1] [µM]	IC50 [2] [µM]	IC50 (L929) [µM]	Ratio [4]	Activity (Homo sapiens [6])	Activity (Homo sapiens [7])	Activity (LCC-6 [8])	Activity (LCC-6 [9])	inhibition (LCC6MDR (human))	Ratio IC50/EC50 [14]	Ratio [15]	Ratio [16]
–	2.7	Active	Not Active	Active	Not Active	–	–	COc1cc(OC)c2c(c1)O[C@H](c1cc(OC)c(OC)c(OC)c1)[C@H](OC(=O)/C=C/c1cc(OC)c(OC)c(OC)c1)C2	> 100	> 100	> 100	–	Dose-dependent effect	Active	inactive	inactive	Active	–	–	–
53.6	–	Active	Not Active	Active	Not Active	0.0027	–	COc1cc(OC)c2c(c1)O[C@H](c1cc(OC)c(OC)c(OC)c1)[C@@H](OC(=O)c1ccc(F)c(NC(=O)c3cc(OC)c(OC)c(OC)c3)c1)C2	> 100	> 100	> 100	–	–	–	–	–	–	>714	2.6	12.3
–	–	–	–	–	–	–	–	COc1ccc(CCN(C)CCCC(C#N)(c2ccc(OC)c(OC)c2)C(C)C)cc1OC (stereo unspecified)	–	–	–	–	Dose-dependent effect	Active	–	–	–	–	–	–
43.8	2.7	–	–	–	–	–	–	COc1cc(OC)c2c(c1)O[C@H](c1cc(OC)c(OC)c(OC)c1)[C@H](OC(=O)c1ccc(F)c(NC(=O)c3cc(OC)c(OC)c(OC)c3)c1)C2	> 100	> 100	> 100	–	–	Active	inactive	–	Active	>467	0.9	2.3
–	–	–	–	–	–	–	Active	COc1cccc2c1C(=O)c1c(O)c3c(c(O)c1C2=O)C[C@@](O)(C(=O)CO)C[C@@H]3O[C@H]1C[C@H](N)[C@H](O)[C@H](C)O1 [DOXORUBICIN]	–	–	–	–	–	–	–	–	–	–	–	–
31.4	–	–	–	–	–	0.0046	–	COc1cc(OC)c2c(c1)O[C@H](c1cc(OC)c(OC)c(OC)c1)[C@@H](OC(=O)c1ccc(F)c(NC(=O)c3ccc(OC)c(OC)c3)c1)C2	> 100	> 100	> 100	–	–	–	–	–	–	>585	2.6	10.4
48.2	2.5	–	–	–	–	–	–	COc1cc(OC)c2c(c1)O[C@H](c1cc(OC)c(OC)c(OC)c1)[C@H](OC(=O)c1ccc(F)c(NC(=O)c3ccc(OC)c(OC)c3)c1)C2	> 100	> 100	> 100	–	Dose-dependent effect	–	–	–	–	>698	0.8	2.7

SMILES	Ratio [3]	fold change (FC) [5]	Drug uptake [10]	Drug uptake [11]	Drug uptake [12]	Drug uptake [13]	IC50 [17] [µM]	Drug uptake [18]	IC50 [1] [µM]	IC50 [2] [µM]	IC50 (L929) [µM]	Ratio [4]	Activity (Homo sapiens [6])	Activity (Homo sapiens [7])	Activity (LCC-6 [8])	Activity (LCC-6 [9])	inhibition (LCC6MDR (human))	Ratio IC50/EC50 [14]	Ratio [15]	Ratio [16]
O=C(O[C@@H]1Cc2c(O)cc(O)cc2O[C@@H]1c1cc(O)c(O)c(O)c1)c1cc(O)c(O)c(O)c1 [EPIGALOCATECHIN GALLATE]	1.2	–	–	–	–	–	–	–	69.1	56	82.3	1.2	–	–	–	–	–	–	–	–
